High-throughput results as filed in PubChem.
Hits are enriched below; roughly 4% of the tested compounds scored in any of these assays.
DAGLB inh: diacylglycerol lipase beta (human) inhibition; Q8NCG7; HEK293T DAGLB membrane lysate, EnzChek fluorogenic substrate; inhibition, % at 5.17 µM; 0.059% of 340,000 active; in the data active = inhibition above about 34%
MPTP block: permeability transition pore inhibition; AID 602449; isolated mouse mitochondria, Ca2+ swelling absorbance, 30 min; inhibition, % at 10 µM; 1.4% of 360,000 active;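 active = inhibition of 50% or more, scaled per plate between neutral and stimulator controls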
TAAR1 ag: agonists of human TAAR1. Q96RJ0. CHO RD-HGA16 TAAR1, Fluo-8 calcium fluorescence; vehicle wells 0%, saturating PEA agonist 100%. activation, % at 3 µM. 0.99% of 360,000 active;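 active = activation above the mean activation of all test compounds in the run plus 3 SD, cut at about 38% in these data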
Target sequence (Q96RJ0 whole entry, looked up): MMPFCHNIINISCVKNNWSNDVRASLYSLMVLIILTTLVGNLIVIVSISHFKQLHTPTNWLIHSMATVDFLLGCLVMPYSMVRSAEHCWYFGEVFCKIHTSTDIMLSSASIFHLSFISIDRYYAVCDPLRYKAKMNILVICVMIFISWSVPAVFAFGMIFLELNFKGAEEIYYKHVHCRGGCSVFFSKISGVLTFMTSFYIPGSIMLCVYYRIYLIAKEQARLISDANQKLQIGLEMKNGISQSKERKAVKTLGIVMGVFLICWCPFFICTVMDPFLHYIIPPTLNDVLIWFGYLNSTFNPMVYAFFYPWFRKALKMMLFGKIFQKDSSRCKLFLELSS
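Assay system – CHO-derived RD-HGA16 cells with stable Gα16 and human TAAR1 · Compound dosing – one-point dosing at 3 µM (nominal) · Incubation – 17-24 h seeding, 75 min 37 °C dye, 30 min RT · Measured by – kinetic Fluo-8 calcium fluorescence · Control set – DMSO vehicle as 0%, PEA at EC100 as 100% · Repeats – single well for each compound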
GPR7 antag: antagonists of human GPR7 (neuropeptides B/W receptor 1); GPR7-expressing cells, fluorescence antagonist assay; AID 1861; 1.1% of 290,000 active; inhibition, % at 4.4 µM; P48145; in the data active = inhibition above about 16%, passing the limit was not always enough;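 also: cells stimulated with the agonist NPW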
Target sequence (P48145 whole entry, looked up): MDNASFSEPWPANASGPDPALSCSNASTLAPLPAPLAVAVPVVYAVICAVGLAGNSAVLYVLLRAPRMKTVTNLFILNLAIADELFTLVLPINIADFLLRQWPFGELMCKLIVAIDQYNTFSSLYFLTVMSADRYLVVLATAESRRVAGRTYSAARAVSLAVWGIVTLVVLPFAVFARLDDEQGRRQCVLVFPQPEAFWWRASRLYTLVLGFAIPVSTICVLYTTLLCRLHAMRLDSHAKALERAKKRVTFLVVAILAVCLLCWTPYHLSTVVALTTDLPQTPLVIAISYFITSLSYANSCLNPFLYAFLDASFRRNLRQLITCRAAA
TAAR1 antag: human TAAR1 antagonism. Q96RJ0. CHO RD-HGA16 TAAR1, Fluo-8 calcium fluorescence, antagonist. inhibition, % at 3 µM. 1.5% of 360,000 active. AID 624466;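 active = inhibition above a per-plate cutoff, the mean inhibition of test compounds on that plate plus 3 SD, cut at about 49% in these data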
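System: CHO RD-HGA16 cells bearing hTAAR1. Reagent: EC80 β-phenethylamine stimulus. Schedule: seeding 17-24 h prior, 75-min 37 °C, 30-min RT dye loading. Signal: Fluo-8 intracellular calcium dye fluorescence, real-time kinetic reads. Read-out: % inhibition from peak post-agonist over basal fluorescence ratio. Benchmarks: vehicle wells and EC80 agonist wells. Replicates: n of 1.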
TAAR1 ag confirm: human TAAR1 agonism, confirmed; activation, % at 3 µM; shares compounds with TAAR1 ag; AID 651783; 82% of 2,400 active; CHO RD-HGA16 TAAR1, Fluo-8 calcium fluorescence; scaled: DMSO 0%, maximal phenethylamine 100%;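 active = activation above a cutoff set at the run's mean compound activation plus 3 SD, cut at about 39% in these data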
Ga16 nonsel ag: counter-screen for TAAR1 agonists: nonselective agonists in parental cells; shares compounds with TAAR1 ag; CHO-Ga16 parental, Fluo-8 calcium fluorescence; normalized to maximal ATP response, DMSO zero; activation, % at 3 µM; 50% of 2,400 active; AID 651787;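 active = activation above the run cutoff, the mean activation over all tested wells plus 3 SD, cut at about 12% in these data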
TAAR1 desensitize: TAAR1 response desensitization, agonist counter-screen | shares compounds with TAAR1 ag | CHO RD-HGA16 hTAAR1, Fluo-8 calcium, beta-PEA response inhibition | inhibition, % at 3 µM | 46% of 2,400 active;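 active = inhibition above the run cutoff, the mean inhibition of all test compounds plus 3 SD, cut at about 49% in these data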;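 also: beta-PEA stimulus applied at its EC80; loss of beta-PEA calcium signal after compound pretreatment read as receptor desensitization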
Ga16 antag count: nonselective Ga16 antagonism, counter-screen | shares compounds with TAAR1 ag | CHO-Ga16 ATP-induced calcium, Fluo-8 fluorescence | inhibition, % at 3 µM | 39% of 2,400 active;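 active = inhibition above the plate's mean compound inhibition plus 3 SD, computed per plate, cut at about 22% in these data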
Numbers stand for hits; – = inactive; · = no result given.

SMILES	DAGLB inh	MPTP block	TAAR1 ag	GPR7 antag	TAAR1 antag	TAAR1 ag confirm	Ga16 nonsel ag	TAAR1 desensitize	Ga16 antag count
CC(C)(C)c1ccc(S(=O)(=O)NC(=O)C2(C)CCN2C(=O)CC2CCCCC2)cc1 (centres undefined)	·	–	–	·	–	·	·	·	·
COc1ccc(NC(=O)N2CCc3ccccc3C2)cc1	–	–	52	–	–	47	–	–	–
Cc1cc2c(cc(C(=O)OCC(=O)NC3CCCCC3)n2C)o1	–	–	66.5	·	51.5	–	33.9	52.0	41.9
CN(CC(=O)NCc1ccccc1)CC(=O)Nc1ccc(Cl)c(C(F)(F)F)c1	–	–	72.6	·	–	82.1	24.9	60.3	33.7
CCCN(C(=O)c1cn(CCC)c2ccccc12)c1ccc(Oc2cccnc2)cc1	·	·	–	·	–	·	·	·	·
O=C(NCCc1cccs1)C1CC(c2ccccc2[N+](=O)[O-])=NO1 (centres undefined)	–	–	46.5	–	–	56.9	–	–	–
CN(C(=O)c1ccc(NC(=O)Cc2ccc(NC(=O)C3CCCN(C(=O)CCc4ccccc4)C3)cc2)cc1)C1CCCC1 (centres undefined)	–	–	–	·	–	·	·	·	·
Nc1ncnc2c1ccn2[C@H]1CN(Cc2ccc(Cl)cc2)C[C@@H](CO)O1	·	–	–	·	–	·	·	·	·
CSc1ccc(CN2CCC(C)(Oc3cccc(Cl)c3)C2)cc1 (centres undefined)	·	–	–	·	–	·	·	·	·
Cc1ccc(CCNC(=O)c2ccc(CS(=O)(=O)Cc3ccccc3F)o2)cc1	–	–	–	–	–	·	·	·	·
O=C(N[C@@H](Cc1cccnc1)C(=O)N1CCC[C@H]1C(=O)NCCc1ccccc1Cl)c1ccc(Cl)cc1Cl	·	·	65.5	·	65.5	72.3	–	88.8	–
O=C1NC(Cc2ccccc2)c2nc3ccccc3c(=O)n2-c2ccc(Cl)cc21 (centres undefined)	·	·	–	·	–	·	·	·	·
COC(=O)[C@@]1(Cc2ccc(F)cc2)[C@H]2c3cc(C(=O)N4CCCC4)n(CCc4ccccn4)c3C[C@H]2CN1C(=O)c1ccccc1	·	·	88	–	–	53	14	–	–
CCCOc1ccc(OCCOCCN2CCc3ccccc3C2)cc1	–	–	102	–	–	77	–	64	–
O=C(NC1CCCCC1)C(C1CC1)n1c(=O)c(-c2ccccc2)nc2ccccc21 (centres undefined)	·	–	–	·	–	·	·	·	·
CC(=O)Nc1cccc(C(=O)N/N=C/c2cccnc2)c1	–	–	–	–	–	·	·	·	·
COC(=O)[C@]12CCCCC=C1N(Cc1ccco1)C(=O)[C@H](CC(=O)NCCc1ccccc1OC)C2	·	–	50.6	·	–	–	–	–	–
Cc1cc(SCC(=O)OCC(=O)N(C)c2ccccc2)nc2ccccc12	–	–	–	·	–	·	·	·	·
Cc1cc(C(=O)N/N=C/c2cc(Br)ccc2OC(=O)c2ccccc2Cl)n[nH]1	–	–	–	–	–	·	·	·	·
COc1ccc(-c2cc(C3CCN(Cc4ccc([N+](=O)[O-])cc4)CC3)[nH]n2)cc1	·	–	48.5	–	–	39.8	17.8	–	–
CS(=O)(=O)N(CC(=O)N1CCc2ccccc2C1)c1cccc([N+](=O)[O-])c1	–	–	59.7	–	–	53.9	–	–	–
CCCN1CN(CCc2ccccc2)CNC1=S	–	–	·	–	·	·	–	·	–
COc1ccc(NC(=O)CN2C(=O)C(c3ccccc3)=NC23CCCCCC3)cc1	–	–	–	–	–	·	·	·	·
CN(C(=O)CSc1nncn1C)C1CCCN(Cc2ccccc2F)C1 (centres undefined)	–	–	–	–	–	·	·	·	·
COc1ccc(-c2ccc3c(c2)S(=O)(=O)c2cccc(C(=O)N4CCN(c5ccccn5)CC4)c2C3=O)cc1OC	–	–	–	·	–	·	·	·	·
SMILES	DAGLB inh	MPTP block	TAAR1 ag	GPR7 antag	TAAR1 antag	TAAR1 ag confirm	Ga16 nonsel ag	TAAR1 desensitize	Ga16 antag count
COc1ccc(-c2nc(-c3ccccc3)c(-c3cc([N+](=O)[O-])ccc3C)[nH]2)cc1OC	–	–	–	–	–	·	·	·	·
Cc1ccc(-c2c(C(=O)N/N=C/c3ccco3)nnn2-c2nonc2N)cc1	–	–	87.5	–	–	110.5	78.6	–	–
Cc1ccc(SCc2nc(-c3ccncc3)no2)cc1	–	–	52	–	–	–	–	–	–
O=C(c1ccoc1)N1CCN(c2cc(-c3cccc(F)c3)nc3cc(-c4cccc(Cl)c4)nn23)CC1	–	–	–	·	–	·	·	·	·
CCCCn1c(Nc2ccccc2)nc2ccccc21	–	–	45	–	–	–	–	–	–
COc1cc(C(=O)NNC(=S)NC(=O)c2ccc(Cl)cc2)cc(OC)c1OC	–	–	141.3	–	85.5	93.4	83.5	66.6	43.1
Cc1ccc(OCC(=O)N2CCc3ccccc3C2)cc1C	–	–	–	·	–	·	·	·	·
COc1ccc(-c2nn(-c3ccccc3)cc2C(=O)NC(=S)NNC(=O)c2ccncc2)cc1	–	–	101.1	–	56.3	81.7	74.0	75.7	69.9
Cc1cc(Nc2ccc(Cl)cc2)nc(N)n1	–	–	52.7	–	–	61.0	–	–	–
Cn1c(=O)c2[nH]c(Nc3ccccc3)nc2n(C)c1=O	–	–	73.7	–	–	70.6	–	61.2	–
COc1ccccc1Cc1c(-c2ccco2)nc2cc(C)c(Br)c(C)n12	·	–	–	·	–	·	·	·	·
CC(C)[C@H](NC(=O)c1ccc(Cl)cc1Cl)C(=O)N1CCC[C@H]1C(=O)NCCc1ccccc1Cl	·	·	50.4	·	76.4	73.2	–	92.3	–
Cc1ccc(CNC(=O)OC2CC3CC2[C@H]2CCCCN2C3=O)cc1 (some centres undefined)	·	–	54	·	–	–	–	–	–
COC(=O)[C@]12CCCCC=C1N(CCC1=CCCCC1)C(=O)[C@H](CC(=O)NCCCCc1ccccc1)C2	·	–	–	·	–	·	·	·	·
COc1cc(N=c2c([N+](=O)[O-])nn(-c3ccc4c(c3)OCCO4)n2O)cc(OC)c1	–	–	–	–	–	·	·	·	·
CS(=O)(=O)N(CC(=O)N1CCc2ccccc2C1)c1cccc(F)c1	–	–	–	–	–	·	·	·	·
CCOC(=O)[C@]12CCC=C1N(Cc1ccc3c(c1)OCO3)C(=O)[C@H](CC(=O)NCCc1ccccc1OC)C2	·	–	60.1	·	–	91.0	–	76.2	–
S=C1NCN(CCc2ccccc2)CN1	·	–	87	–	–	101	22	–	–
CCOc1ccc(NC(=O)N2CCc3ccccc3C2)cc1	–	–	51	–	–	54	–	–	–
